Measurements from ChEMBL document CHEMBL1145092, “Soft antimicrobial agents: synthesis and activity of labile environmentally friendly long chain quaternary ammonium compounds” (J Med Chem, 2003).
Each block holds one molecule with its values, some of them ahead of it.

Legend:
[1] = test system: Enterococcus faecalis; assay: Minimum concentration required to inhibit Enterococcus faecalis ATCC 29212; format: functional
How it was run: (§1)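 Broth doubling-dilution MIC in Mueller Hinton broth against ATCC quality-control strains, incubated 24 h at 37 °C in ambient air. Poorly water-soluble compounds were dissolved in minimal DMSO. Values are in µg/mL.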

[2] = test system: Escherichia coli; assay: Minimum concentration required to inhibit Escherichia coli ATCC 25922; format: functional; how it was run: as §1
[3] = test system: Staphylococcus aureus; assay: Minimum concentration required to inhibit Staphylococcus aureus ATCC 25923; format: functional; how it was run: as §1
[4] = test system: Pseudomonas aeruginosa; assay: Minimum concentration required to inhibit Pseudomonas aeruginosa ATCC 27853; format: functional; how it was run: as §1
[5] = Half life (t1/2) was determined; format: ADME
How it was run: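 Hydrolytic stability: compound from a 0.1 mg/mL ethanol stock was spiked into 10 mM phosphate buffer, pH 6, and held at 60 °C (±0.2 °C). Periodic HPLC or LC-MS/MS analysis was run, and k_obs came from linear regression of peak integration (n = 3). Selected compounds were also tested in diluted (1:4) agar at 37 °C.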

[6] = test system: Staphylococcus aureus; assay: Tested for antibacterial activity against Staphylococcus aureus; format: functional

SMILES: CCCCCCCCCCCC(=O)OCC[N+](CC)(CC)CC.[Br-]
MIC [1]: 32 µg/mL
MLC [1]: 32 µg/mL
MIC [2]: 16 µg/mL
MLC [2]: 125 µg/mL
MIC [3]: 16 µg/mL
MLC [3]: 16 µg/mL
MIC [4]: 250 µg/mL
MLC [4]: 250 µg/mL
Log t1/2 [5]: 0.52
Log 1/MIC [6]: -1.2

SMILES: CCCCCCCCCCCC(=O)OCC[N+](CC)(CC)CC.CCCCCCCCCCCC(=O)OCC[n+]1ccccc1.[Br-].[Br-]
MIC [1]: 64 µg/mL
MLC [1]: 64 µg/mL
MIC [2]: 125 µg/mL
MLC [2]: 250 µg/mL
MIC [3]: 32 µg/mL
MLC [3]: 125 µg/mL
MIC [4]: 1000 µg/mL
MLC [4]: 1000 µg/mL

SMILES: CCCCCCCCCCCCCCCC(=O)OCC[N+](CCCC)(CCCC)CCCC
MIC [1]: 4 µg/mL
MLC [1]: 8 µg/mL
MIC [2]: 125 µg/mL
MLC [2]: 250 µg/mL
MIC [3]: 2 µg/mL
MLC [3]: 2 µg/mL
MIC [4]: 250 µg/mL
MLC [4]: 1000 µg/mL
Log t1/2 [5]: 0.12
Log 1/MIC [6]: -0.3

SMILES: CCCCCCCCCCCC(=O)OCCC[n+]1ccccc1
MIC [1]: 4 µg/mL
MLC [1]: 16 µg/mL
MIC [2]: 125 µg/mL
MLC [2]: 125 µg/mL
MIC [3]: 4 µg/mL
MLC [3]: 4 µg/mL
MIC [4]: 250 µg/mL
MLC [4]: 250 µg/mL
Log t1/2 [5]: 1.81
Log 1/MIC [6]: -0.6

SMILES: CCCCCCCCCCCCCCCCCCOC(=O)C[n+]1ccccc1
MIC [1]: > 12800 µg/mL
MLC [1]: >12800 µg/mL
MIC [2]: > 12800 µg/mL
MLC [2]: >12800 µg/mL
MIC [3]: > 12800 µg/mL
MLC [3]: >12800 µg/mL
MIC [4]: > 12800 µg/mL
MLC [4]: >12800 µg/mL
Log t1/2 [5]: -1.1
Log 1/MIC [6]: -4.1

SMILES: CC[N+](CC)(CC)CCO.[Br-]
MIC [1]: > 1000 µg/mL
MLC [1]: >1000 µg/mL
MIC [2]: > 1000 µg/mL
MLC [2]: >1000 µg/mL
MIC [3]: > 1000 µg/mL
MLC [3]: >1000 µg/mL
MIC [4]: > 1000 µg/mL
MLC [4]: >1000 µg/mL

SMILES: CCCCCCCCCCCC(=O)OCC[n+]1ccccc1.CCCCCCCCCCCCCCCC(=O)OCC[n+]1ccccc1.CCCCCCCCCCCCCCCCCC(=O)OCC[n+]1ccccc1.[Br-].[Br-].[Br-]
MIC [1]: 32 µg/mL
MLC [1]: 32 µg/mL
MIC [2]: 125 µg/mL
MLC [2]: 250 µg/mL
MIC [3]: 8 µg/mL
MLC [3]: 16 µg/mL
MIC [4]: > 2000 µg/mL
MLC [4]: >2000 µg/mL

SMILES: CCCCCCCCCCCCCCCCCCNC(=O)C[n+]1ccccc1.CCCCCCCCCCCCNC(=O)C[n+]1ccccc1.[Cl-].[Cl-]
MIC [1]: 8 µg/mL
MLC [1]: 16 µg/mL
MIC [2]: 125 µg/mL
MLC [2]: 125 µg/mL
MIC [3]: 8 µg/mL
MLC [3]: 32 µg/mL
MIC [4]: 500 µg/mL
MLC [4]: 500 µg/mL

SMILES: O=C(O)C[n+]1ccccc1
MIC [1]: 12800 µg/mL
MLC [1]: 12800 µg/mL
MIC [2]: 12800 µg/mL
MLC [2]: 12800 µg/mL
MIC [3]: 6400 µg/mL
MLC [3]: 12800 µg/mL
MIC [4]: 12800 µg/mL
MLC [4]: 12800 µg/mL

SMILES: CCOC(=O)C[n+]1ccccc1
MIC [1]: > 12800 µg/mL
MLC [1]: >12800 µg/mL
MIC [2]: > 12800 µg/mL
MLC [2]: >12800 µg/mL
MIC [3]: > 12800 µg/mL
MLC [3]: >12800 µg/mL
MIC [4]: > 12800 µg/mL
MLC [4]: >12800 µg/mL

SMILES: CCCCCCCCCCCC(=O)OCC[N+](CCCC)(CCCC)CCCC.CCCCCCCCCCCCCCCC(=O)OCC[N+](CCCC)(CCCC)CCCC.[Br-].[Br-]
MIC [1]: 16 µg/mL
MLC [1]: 16 µg/mL
MIC [2]: 250 µg/mL
MLC [2]: 500 µg/mL
MIC [3]: 4 µg/mL
MLC [3]: 32 µg/mL
MLC [4]: >2000 µg/mL

The next lines start with results.

MIC [1]: > 12800 µg/mL
MIC [2]: > 12800 µg/mL
MIC [3]: > 12800 µg/mL
MIC [4]: > 12800 µg/mL
SMILES: CCOC(=O)C(C)[n+]1ccccc1 (stereo not drawn)
MLC [1]: >12800 µg/mL
MLC [2]: >12800 µg/mL
MLC [3]: >12800 µg/mL
MLC [4]: >12800 µg/mL

MIC [1]: > 12800 µg/mL
MIC [2]: > 12800 µg/mL
MIC [3]: > 12800 µg/mL
MIC [4]: > 12800 µg/mL
Log t1/2 [5]: 0.15
Log 1/MIC [6]: -4.1
SMILES: CCCCCCOC(=O)C[n+]1ccccc1
MLC [1]: >12800 µg/mL
MLC [2]: >12800 µg/mL
MLC [3]: >12800 µg/mL
MLC [4]: >12800 µg/mL

MIC [1]: > 1000 µg/mL
MIC [2]: > 1000 µg/mL
MIC [3]: > 1000 µg/mL
MIC [4]: > 1000 µg/mL
SMILES: O=C(O)CC[n+]1ccccc1
MLC [1]: >1000 µg/mL
MLC [2]: >1000 µg/mL
MLC [3]: >1000 µg/mL
MLC [4]: >1000 µg/mL

MIC [1]: 16 µg/mL
MIC [2]: 64 µg/mL
MIC [3]: 16 µg/mL
MIC [4]: 250 µg/mL
SMILES: CCCCCCCCCCCC(=O)OCC[N+](C)(C)C
MLC [1]: 64 µg/mL
MLC [2]: 64 µg/mL
MLC [3]: 16 µg/mL
MLC [4]: 250 µg/mL

MIC [1]: 250 µg/mL
MIC [2]: > 1000 µg/mL
MIC [3]: 250 µg/mL
MIC [4]: > 1000 µg/mL
Log 1/MIC [6]: 0.42
SMILES: CCCCCCCCCCCCCCCCOC(=O)CC[n+]1ccccc1
MLC [1]: 500 µg/mL
MLC [2]: >1000 µg/mL
MLC [3]: 250 µg/mL
MLC [4]: >1000 µg/mL

MIC [1]: < 0.25 µg/mL
MIC [2]: 1000 µg/mL
MIC [3]: < 0.25 µg/mL
MIC [4]: 1000 µg/mL
Log t1/2 [5]: 0.81
Log 1/MIC [6]: 0.6
SMILES: CCCCCCCCCCCCCCCCCCNC(=O)C[n+]1ccccc1
MLC [1]: 8 µg/mL
MLC [2]: >2000 µg/mL
MLC [3]: 4 µg/mL
MLC [4]: >2000 µg/mL

MIC [1]: > 2000 µg/mL
MIC [2]: > 2000 µg/mL
MIC [3]: > 2000 µg/mL
MIC [4]: > 2000 µg/mL
SMILES: C[N+](C)(C)CCO [CHOLINE]
MLC [1]: >2000 µg/mL
MLC [2]: >2000 µg/mL
MLC [3]: >2000 µg/mL
MLC [4]: >2000 µg/mL

MIC [1]: 320 µg/mL
MIC [2]: 3200 µg/mL
MIC [3]: 3200 µg/mL
MIC [4]: 3200 µg/mL
SMILES: CC(=O)OC[n+]1ccccc1.[Cl-]
MLC [1]: 3200 µg/mL
MLC [2]: 3200 µg/mL
MLC [3]: 3200 µg/mL
MLC [4]: 3200 µg/mL

MIC [1]: 32 µg/mL
MIC [2]: 125 µg/mL
MIC [3]: 16 µg/mL
MIC [4]: 500 µg/mL
SMILES: CCCCCCCCCCCC(=O)OCC[N+](CC)(CC)CC.CCCCCCCCCCCC(=O)OCC[N+](CCCC)(CCCC)CCCC.CCCCCCCCCCCC(=O)OCC[n+]1ccccc1.CCCCCCCCCCCCNC(=O)C[n+]1ccccc1.[Br-].[Br-].[Br-].[Br-]
MLC [1]: 32 µg/mL
MLC [2]: 250 µg/mL
MLC [3]: 250 µg/mL
MLC [4]: 1000 µg/mL

MIC [1]: > 2000 µg/mL
MIC [2]: > 2000 µg/mL
MIC [3]: > 2000 µg/mL
MIC [4]: > 2000 µg/mL
SMILES: OCCC[n+]1ccccc1
MLC [1]: >2000 µg/mL
MLC [2]: >2000 µg/mL
MLC [3]: >2000 µg/mL
MLC [4]: >2000 µg/mL

MIC [1]: 32 µg/mL
MIC [2]: 500 µg/mL
MIC [3]: 8 µg/mL
MIC [4]: > 2000 µg/mL
SMILES: CCCCCCCCCCCC(=O)OCC[N+](CC)(CC)CC.CCCCCCCCCCCCCCCC(=O)OCC[N+](CC)(CC)CC.[Br-].[Br-]
MLC [1]: 125 µg/mL
MLC [2]: 500 µg/mL
MLC [3]: 16 µg/mL
MLC [4]: >2000 µg/mL
